TAAR1 agonist = human TAAR1 agonism; Q96RJ0; CHO RD-HGA16 TAAR1, Fluo-8 calcium fluorescence; vehicle wells 0%, saturating PEA agonist 100%; activation, % at 3 µM; 360,000 tested, 0.99% active;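 active means activation above the mean activation of all test compounds in the run plus 3 SD, cut at about 38% in these data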
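System: CHO RD-HGA16 cells carrying human TAAR1 plus Gα16; Incubation: 17-24 h seeding, 75 min 37 °C dye, 30 min RT; Measured by: Fluo-8 fluorescence, 5 s baseline then 140 s kinetic read; Control set: DMSO and PEA EC100; Replication: single well for each compound.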
CRFR2-BP antag = CRF-BP/CRF-R2 complex antagonism; AID 588475; 350,000 tested, 0.59% active; inhibition, % at 11.8 µM; HEK293 CRF-R2/CRF-BP, CRF-induced calcium fluorescence;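 active means inhibition of the ligand-induced calcium signal above about 50% at the single tested concentration, limit read from the data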
TAAR1 antagonist = antagonists of human TAAR1; AID 624466; CHO RD-HGA16 TAAR1, Fluo-8 calcium fluorescence, antagonist; 360,000 tested, 1.5% active; Q96RJ0; inhibition, % at 3 µM;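 active means inhibition above a per-plate cutoff, the mean inhibition of test compounds on that plate plus 3 SD, cut at about 49% in these data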;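 further: 0% = DMSO plus EC80 beta-PEA response and 100% = DMSO alone without agonist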
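test system = CHO RD-HGA16 cells bearing hTAAR1 | replication = singlicate | controls = DMSO-only wells and EC80 β-PEA-stimulated wells | reagent = EC80 β-phenethylamine stimulus | read-out basis = percent inhibition of PEA-evoked calcium signal, max/basal emission ratio | schedule = seeding 17-24 h prior, 75-min 37 °C, 30-min RT dye loading | signal = kinetic Fluo-8 calcium fluorescence measurement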
TMEM16A act = activators or potentiators of mouse TMEM16A chloride channel; AID 623877; 340,000 tested, 0.3% active; HEK293 TMEM16A/YFP-H148Q/I152L, iodide quench fluorescence; active compounds read low; B-score at 10 µM; Q8BHY3;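 active means fluorescence-ratio B-score plate-corrected deviation score at least 3 library SD below zero, with starting fluorescence score within 5 deviations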;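 further: channel opened by trigger with iodide after compound preincubation; score built on the fluorescence ratio of max minus min over baseline; more negative score means more quench and so TMEM16A activation or potentiation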
Target sequence (Q8BHY3 whole entry, looked up): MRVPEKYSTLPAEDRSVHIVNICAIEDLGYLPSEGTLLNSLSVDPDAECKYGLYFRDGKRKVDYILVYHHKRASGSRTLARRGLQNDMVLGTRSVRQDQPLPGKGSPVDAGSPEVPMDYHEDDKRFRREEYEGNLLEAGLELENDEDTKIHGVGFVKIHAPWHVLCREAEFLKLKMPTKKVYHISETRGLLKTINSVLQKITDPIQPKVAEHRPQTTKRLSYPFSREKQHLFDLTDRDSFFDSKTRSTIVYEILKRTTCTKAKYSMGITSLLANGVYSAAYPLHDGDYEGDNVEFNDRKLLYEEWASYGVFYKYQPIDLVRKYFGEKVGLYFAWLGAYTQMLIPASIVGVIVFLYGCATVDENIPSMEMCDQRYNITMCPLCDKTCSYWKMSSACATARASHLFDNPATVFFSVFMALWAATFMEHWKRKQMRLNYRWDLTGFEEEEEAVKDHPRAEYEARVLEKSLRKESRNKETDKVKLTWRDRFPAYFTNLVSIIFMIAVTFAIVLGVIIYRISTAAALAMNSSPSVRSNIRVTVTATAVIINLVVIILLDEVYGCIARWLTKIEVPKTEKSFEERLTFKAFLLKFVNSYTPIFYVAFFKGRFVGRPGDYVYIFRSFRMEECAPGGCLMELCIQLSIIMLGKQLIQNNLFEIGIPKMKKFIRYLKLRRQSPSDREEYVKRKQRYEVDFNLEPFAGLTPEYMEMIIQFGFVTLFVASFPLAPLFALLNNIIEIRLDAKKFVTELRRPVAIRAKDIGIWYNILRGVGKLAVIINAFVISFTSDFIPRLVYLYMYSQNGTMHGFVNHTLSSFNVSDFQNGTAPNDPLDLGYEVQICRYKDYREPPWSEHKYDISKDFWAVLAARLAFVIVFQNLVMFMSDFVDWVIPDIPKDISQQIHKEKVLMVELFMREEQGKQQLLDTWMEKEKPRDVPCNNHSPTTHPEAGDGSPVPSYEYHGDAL
ANO1 block = inhibitors of mouse TMEM16A calcium-activated chloride channel | HEK293 TMEM16A/YFP iodide influx fluorescence, ionomycin | 310,000 tested, 1.2% active | AID 588511 | Q8BHY3 | normalized B-score (activity score, 25-100; higher = stronger inhibition) at 10 µM;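 active means ratio plate-corrected score three or more library SD toward inhibition, starting fluorescence score within five deviations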;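 further: score derived from kinetic fluorescence span divided by baseline fluorescence per well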
CRFBP-R2 agonist = agonists of human CRF-binding protein/CRF-R2 receptor complex; activation, % at 13.2 µM; AID 588473; HEK293 CRF-R2/CRF-BP, calcium dye fluorescence (FLIPR); percent of saturating CRF peptide response; 350,000 tested, 0.46% active;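 active means activation of at least 50%, plus an integration ratio under a set limit after plate pattern correction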;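 further: plate controls were neutral control wells without compound for no effect and CRF at EC100 for full effect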
TMEM16A reconf = TMEM16A (mouse) chloride channel inhibition, re-confirmation; 2,300 tested, 39% active; inhibition, % at 10 µM; HEK293 TMEM16A/YFP-H148Q, iodide quench fluorescence; ionomycin added to raise cell calcium; shares compounds with ANO1 block; AID 652189;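 active means mean duplicate percent inhibition, scaled so buffer wells are 0 and the reference blocker 100, over three buffer SD above buffer mean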
TMEM16A Ca cntr = calcium mobilization counter-screen hit for TMEM16A inhibitor series; AID 652231; TMEM16A/YFP HEK293, Fluo4 calcium mobilization; 2,300 tested, 2% active; calcium response (% of ionomycin), % at 10 µM; shares compounds with ANO1 block;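 active means duplicate-averaged calcium signal over 20% of the ionomycin maximum, relative to buffer baseline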;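 further: each well's signal is peak minus trough fluorescence divided by its pre-addition baseline; 0% = buffer wells and 100% = ionomycin wells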
Parental YFP cnt = parental YFP-HEK293 iodide quench counter-screen activity; shares compounds with ANO1 block; ionomycin; YFP ratio F(max-min)/F0 at 10 µM; 2,300 tested, under 10 active; AID 652233;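 active means yellow fluorescent protein signal ratio exceeding the buffer control mean by over 5 SD of those controls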;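 further: ratio is mean of duplicate wells from kinetic YFP trace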
ClC-1 inh = blocks the rat ClC-1 voltage-dependent chloride channel | shares compounds with ANO1 block | CHO ClC-1-YFP, iodide influx fluorescence quench; iodide control reads 0, buffer control 100 | ratio percent, % at 10 µM | 2,300 tested, under 10 active | AID 652236;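 active means duplicate-mean ratio percent above the mean of iodide-only control wells, which defines zero, plus 5 of their SD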;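 further: higher percent means stronger block of ClC-1 iodide influx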
Starred values were filed as active, the others as inactive. Only some compounds are listed: those with a hit (about 3.9% of all), similar ones and a draw of the others.

Results for COc1ccc(C2SCC(=O)N2CCCN(C)C)cc1 (stereo not given) ?
TAAR1 agonist: 1; CRFR2-BP antag: -20; TAAR1 antagonist: -32; TMEM16A act: inactive; ANO1 block: 25*; CRFBP-R2 agonist: 0; TMEM16A reconf: inactive; TMEM16A Ca cntr: inactive; Parental YFP cnt: -0.86; ClC-1 inh: -4

Results for Cc1ccc(C)c(OCC(=O)Nc2ccccc2C(=O)N2CCOCC2)c1 ?
TAAR1 agonist: 2; CRFR2-BP antag: 17; TAAR1 antagonist: -4; TMEM16A act: inactive; ANO1 block: inactive; CRFBP-R2 agonist: -9

How did N#C/C(=C\c1ccc(-c2ccccc2C(=O)O)o1)c1nc2ccccc2[nH]1 do in these assays?
TAAR1 agonist: 9; CRFR2-BP antag: -16; TAAR1 antagonist: -4; TMEM16A act: inactive; ANO1 block: inactive; CRFBP-R2 agonist: 32

Results for COc1ccc(NC(=O)CN(C)C(=O)c2ccc(S(=O)(=O)Nc3ccccc3C)cc2)cc1 ?
TAAR1 agonist: 2; CRFR2-BP antag: 0; TAAR1 antagonist: -12; TMEM16A act: inactive; CRFBP-R2 agonist: -1

How did CN(C)c1nccc(N(Cc2ccccc2)Cc2ccccc2)c1C#N do in these assays?
TAAR1 agonist: -1; CRFR2-BP antag: 4; TAAR1 antagonist: 33; TMEM16A act: inactive; ANO1 block: 25*; CRFBP-R2 agonist: 1; TMEM16A reconf: inactive; TMEM16A Ca cntr: inactive; Parental YFP cnt: -1.2; ClC-1 inh: -8

How did C=CCc1ccc(O)c(-c2ccc(O)c(CC=C)c2)c1 do in these assays?
TAAR1 agonist: 2; CRFR2-BP antag: 4; TAAR1 antagonist: 23; TMEM16A act: inactive; ANO1 block: 100*; CRFBP-R2 agonist: -1; TMEM16A reconf: 56%*; TMEM16A Ca cntr: inactive; Parental YFP cnt: -0.88; ClC-1 inh: -14

Results for COc1ccccc1C(=O)NCCC(=O)NCCC12CC3CC(CC(C3)C1)C2 ?
TAAR1 agonist: -4; CRFR2-BP antag: -11; TAAR1 antagonist: -25; TMEM16A act: inactive; ANO1 block: inactive; CRFBP-R2 agonist: -1

What do the screens show for `COc1ccccc1-c1c(C)nn2c(N3CCCCCC3)cc(C)nc12`?
TAAR1 agonist: 3; CRFR2-BP antag: 30; TAAR1 antagonist: 17; TMEM16A act: inactive; ANO1 block: 100*; CRFBP-R2 agonist: -2; TMEM16A reconf: 34%*; TMEM16A Ca cntr: inactive; Parental YFP cnt: -0.82; ClC-1 inh: -19

What do the screens show for `O=S(=O)(Nc1ccccc1O)c1ccc(-c2ccccc2)cc1`?
TAAR1 agonist: 20; CRFR2-BP antag: -10; TAAR1 antagonist: 8; TMEM16A act: inactive; ANO1 block: 100*; CRFBP-R2 agonist: 1; TMEM16A reconf: 58%*; TMEM16A Ca cntr: inactive; Parental YFP cnt: -1.1; ClC-1 inh: -24

Results for COc1ccc(CN2CC(C(=O)NCCN3CCOCC3)CC2=O)cc1 (stereo not given) ?
TAAR1 agonist: 2; CRFR2-BP antag: -53; TAAR1 antagonist: -5; TMEM16A act: inactive; ANO1 block: 100*; CRFBP-R2 agonist: 3; TMEM16A reconf: inactive; TMEM16A Ca cntr: inactive; Parental YFP cnt: -0.88; ClC-1 inh: -4

What do the screens show for `COc1ccc(NC(=O)Cc2nnc(SCC(=O)NC3=NCCS3)n2C)cc1`?
TAAR1 agonist: 9; CRFR2-BP antag: 24; TAAR1 antagonist: -7; TMEM16A act: inactive; ANO1 block: inactive; CRFBP-R2 agonist: -3

What do the screens show for `c1ccc2c(c1)ncn2CCCOc1ccc2c(c1)CCC2`?
TAAR1 agonist: 14; CRFR2-BP antag: -14; TAAR1 antagonist: 17; TMEM16A act: inactive; ANO1 block: 100*; CRFBP-R2 agonist: -1; TMEM16A reconf: inactive; TMEM16A Ca cntr: inactive; Parental YFP cnt: -1.1; ClC-1 inh: -8

Results for CCOC(=O)c1ccccc1NC(=O)CSc1nnc(COc2ccccc2C)n1C ?
TAAR1 agonist: 16; CRFR2-BP antag: 13; TAAR1 antagonist: -27; TMEM16A act: inactive; ANO1 block: 25*; CRFBP-R2 agonist: -2; TMEM16A reconf: inactive; TMEM16A Ca cntr: inactive; Parental YFP cnt: -1.2; ClC-1 inh: -8

Results for O=C(c1cc(-c2ccccc2)n[nH]1)N1CCN(S(=O)(=O)c2ccccc2)CC1 ?
TAAR1 agonist: 3; CRFR2-BP antag: -7; TAAR1 antagonist: 5; TMEM16A act: inactive; ANO1 block: inactive; CRFBP-R2 agonist: -1

What do the screens show for `O=C(Nc1ccc(OCC(F)(F)C(F)F)c(C(F)(F)F)c1)c1ccccc1O`?
TAAR1 agonist: 9; CRFR2-BP antag: 10; TAAR1 antagonist: 14; TMEM16A act: inactive; ANO1 block: 100*; CRFBP-R2 agonist: 60*; TMEM16A reconf: inactive; TMEM16A Ca cntr: inactive; Parental YFP cnt: -0.78; ClC-1 inh: -9

How did Cc1nn(-c2ccccc2)c2sc(-c3n[nH]c(=S)o3)cc12 do in these assays?
TAAR1 agonist: 2; CRFR2-BP antag: 15; TAAR1 antagonist: 9; TMEM16A act: inactive; ANO1 block: 25*; CRFBP-R2 agonist: -3; TMEM16A reconf: inactive; TMEM16A Ca cntr: inactive; Parental YFP cnt: -1; ClC-1 inh: 1

Results for CCOc1ccc(S(=O)(=O)N2CCCCC2)cc1NC(=O)Cc1cc(OC)c(OC)c(OC)c1 ?
TAAR1 agonist: 1; CRFR2-BP antag: -13; TAAR1 antagonist: 8; CRFBP-R2 agonist: -1

What do the screens show for `Cc1cc(OCC(=O)N(Cc2cccs2)C2CCS(=O)(=O)C2)ccc1Cl` (stereo not given)?
TAAR1 agonist: 5; CRFR2-BP antag: -31; TAAR1 antagonist: -1; TMEM16A act: inactive; ANO1 block: inactive; CRFBP-R2 agonist: -3

How did O=C(COC(=O)C12CC3CC(CC(C3)C1)C2)Nc1ccc(OC(F)F)cc1 do in these assays?
TAAR1 agonist: 2; CRFR2-BP antag: -9; TAAR1 antagonist: 34; TMEM16A act: inactive; ANO1 block: 25*; CRFBP-R2 agonist: 9; TMEM16A reconf: inactive; TMEM16A Ca cntr: inactive; Parental YFP cnt: -1.3; ClC-1 inh: -12
